Measured values reported in ChEMBL document CHEMBL2176900, “Design and synthesis of a novel series of bicyclic heterocycles as potent γ-secretase modulators” (J Med Chem, 2012).
Values after ≈ are worked out from the molar mass of the structure shown. Active and inactive are the calls of the source. The calls are words filed in the database; no cut-off is given here.

Assays:
Rattus norvegicus [1] = test: Antialzheimer activity in Sprague-Dawley rat assessed as amyloid beta 37 level in brain at 10 mg/kg, po at 4 hrs by ELISA relative to control; type: functional
Outline: (§1)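 Male Sprague-Dawley rats (180-220 g), fasted overnight, were given 10 mg/kg by gastric intubation as a 5 mg/mL suspension in 0.5% methocellulose. At 2, 4, 7 and 25 h, 50 μL CSF was taken from the cisterna magna under isoflurane, then brain was collected. Aβ37/38/40/42 were measured by MesoScale Discovery sandwich immunoassays. Results are mean % change versus T = 0 h, n = 5.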

Rattus norvegicus [2] = test: Antialzheimer activity in Sprague-Dawley rat assessed as amyloid beta 37 level in CSF at 10 mg/kg, po at 2 hrs by ELISA relative to control; type: functional; outline: as §1
[3] = Plasma concentration in beagle dog at 20 mg/kg, po at 4 hrs; type: ADME, organism-based, Canis lupus familiaris; set-up: dose 20 mg/kg, route oral
[4] = Oral bioavailability in CD1 Swiss mouse at 10 mg/kg; type: ADME, organism-based; conditions: in vivo
[5] = Plasma concentration in CD1 mouse at 30 mg/kg, po at 24 hrs by LC-MS/MS analysis; type: ADME, organism-based; set-up: dose 30 mg/kg, route oral
Outline: (§2)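 Mice received a single 10 or 30 mg/kg oral dose. Plasma was sampled at several time points up to 48 h, with EDTA plasma obtained by centrifugation at 1900g, 10 min, 4 °C. Compound was quantified by LC-MS/MS, n = 4.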

[6] = Drug uptake in CD1 mouse brain at 10 mg/kg, po at 8 hrs by LC-MS/MS analysis; type: ADME, organism-based; set-up: dose 10 mg/kg, route oral; conditions: read-out: Drug uptake
Outline: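 Overnight-fasted male CD1 mice received one oral dose (10 or 30 mg/kg) in 20% Captisol. After sacrifice, the left brain hemisphere was stored at −18 °C. Compound level was quantified by a qualified LC-MS/MS method, alongside EDTA plasma spun at 1900g, 4 °C. n = 4 per time point.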

[7] = Plasma concentration in CD1 mouse at 10 mg/kg, po at 24 hrs by LC-MS/MS analysis; type: ADME, organism-based; set-up: dose 10 mg/kg, route oral; outline: as §2
[8] = Plasma concentration in CD1 mouse at 10 mg/kg, po at 8 hrs by LC-MS/MS analysis; type: ADME, organism-based; set-up: dose 10 mg/kg, route oral; outline: as §2
Mus musculus [9] = test: Antialzheimer activity in CD1 mouse assessed as amyloid beta 42 level in brain at 30 mg/kg, po at 4 hrs by ELISA relative to control; type: functional
Outline: (§3)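 Male CD1 SPF mice, fasted overnight, got a single oral dose of 10 or 30 mg/kg. At each time point the right brain hemisphere was homogenized in 0.4% DEA/50 mM NaCl with protease inhibitors and spun at 221300g for 50 min. The supernatant was neutralized with Tris-HCl pH 6.8. Aβ38 or Aβ42 was read by sandwich ELISA with a fluorogenic peroxidase substrate (ex 320/em 420 nm). Results are mean % change versus T = 0 h, n = 4.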

Mus musculus [10] = test: Antialzheimer activity in CD1 mouse assessed as amyloid beta 38 level in brain at 10 mg/kg, po at 4 hrs by ELISA relative to control; type: functional; outline: as §3
[11] = Thermodynamic solubility in fasted state simulated intestinal fluid; type: physicochemical; conditions: read-out: Therm_solubility
Outline: (§4)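 Thermodynamic solubility was measured in pH 4.0 and pH 7.4 buffers, 0.01 N HCl, and fasted-state and fed-state simulated intestinal fluids (FaSSIF, FeSSIF). Results are in […].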

[12] = Thermodynamic solubility in buffer at pH 4; type: physicochemical; conditions: read-out: Therm_solubility; outline: as §4
[13] = Genotoxicity against human TK6 cells by GreenScreen HC test; type: toxicity, cell-based
Cytochrome P450 1A2 = molecular target: T1, Cytochrome P450 1A2 (Homo sapiens, UniProt P05177); test: Inhibition of CYP1A2 in human liver microsomes using phenacetin as substrate; type: ADME, Microsome
T1 sequence (P05177 whole entry): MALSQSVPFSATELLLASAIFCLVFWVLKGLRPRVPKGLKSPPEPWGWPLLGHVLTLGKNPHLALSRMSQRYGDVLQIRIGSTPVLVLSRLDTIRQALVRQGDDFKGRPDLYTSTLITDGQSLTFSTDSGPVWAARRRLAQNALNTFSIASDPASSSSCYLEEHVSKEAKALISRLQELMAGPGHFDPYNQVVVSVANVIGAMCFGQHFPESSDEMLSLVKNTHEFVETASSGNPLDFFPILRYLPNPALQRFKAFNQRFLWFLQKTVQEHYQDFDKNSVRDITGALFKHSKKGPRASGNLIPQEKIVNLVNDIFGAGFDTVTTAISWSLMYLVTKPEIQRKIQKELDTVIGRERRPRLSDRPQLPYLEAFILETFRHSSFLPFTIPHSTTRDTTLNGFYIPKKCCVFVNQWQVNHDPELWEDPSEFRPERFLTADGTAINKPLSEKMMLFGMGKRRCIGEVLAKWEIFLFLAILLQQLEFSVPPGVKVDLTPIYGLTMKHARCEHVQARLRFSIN

Cytochrome P450 2C9 = Cytochrome P450 2C9 (Homo sapiens, UniProt P11712); test: Inhibition of CYP2C9 in human liver microsomes using tolbutamide as substrate; type: ADME, Microsome
Cytochrome P450 3A4 = Cytochrome P450 3A4 (Homo sapiens, UniProt P08684); test: Inhibition of CYP3A4 in human liver microsomes using testosterone as substrate; type: ADME, Microsome
[14] = Drug metabolism in rat liver microsomes at 1 uM after 15 mins by ion-trap mass spectrophotometry; type: ADME, Microsome; conditions: read-out: Drug metabolism
[15] = Drug metabolism in mouse liver microsomes at 1 uM after 15 mins by ion-trap mass spectrophotometry; type: ADME, Microsome; conditions: read-out: Drug metabolism
[16] = molecular target: Voltage-gated inwardly rectifying potassium channel KCNH2 (Homo sapiens, UniProt Q12809); test: Displacement of [3H]dofetilide to human ERG expressed in HEK293 cells; type: cell-based
[17] = Inhibition of notch processing up to 10 uM
[18] = Drug uptake in Sprague-Dawley rat brain at 10 mg/kg, po at 4 hrs by LC-MS/MS analysis; type: ADME, organism-based; set-up: dose 10 mg/kg, route oral; conditions: read-out: Drug uptake
Outline: (§5)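 Overnight-fasted male Sprague–Dawley rats (180–220 g) were dosed 10 mg/kg by gastric intubation of a 5 mg/mL suspension in 0.5% methocellulose. Rats were anesthetized with isoflurane, CSF was taken from the cisterna magna, then they were decapitated. Brain compound levels were measured as in the mouse assay. n = 5.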

[19] = Drug uptake in Sprague-Dawley rat brain at 10 mg/kg, po at 2 hrs by LC-MS/MS analysis; type: ADME, organism-based; set-up: dose 10 mg/kg, route oral; conditions: read-out: Drug uptake; outline: as §5
[20] = Plasma concentration in Sprague-Dawley rat at 10 mg/kg, po at 25 hrs by LC-MS/MS analysis; type: ADME, organism-based; set-up: dose 10 mg/kg, route oral
Outline: (§6)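 Overnight-fasted male Sprague-Dawley rats (180–220 g) were given 10 mg/kg by gastric intubation of a 5 mg/mL suspension in 0.5% methocellulose. Blood was collected after decapitation at 2, 4, 7 and 25 h under isoflurane anaesthesia. Plasma compound was measured as in the mouse assay, n = 5.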

[21] = Plasma concentration in Sprague-Dawley rat at 10 mg/kg, po at 4 hrs by LC-MS/MS analysis; type: ADME, organism-based; set-up: dose 10 mg/kg, route oral; outline: as §6
Rattus norvegicus [22] = test: Antialzheimer activity in Sprague-Dawley rat assessed as amyloid beta 40 level in CSF at 10 mg/kg, po at 7 hrs by ELISA relative to control; type: functional; outline: as §1
Canis familiaris = test: Antialzheimer activity in beagle dog assessed as amyloid beta 38 level in cerebrospinal fluid at 20 mg/kg, po at 4 hrs by ELISA relative to control

Sequence of Cytochrome P450 2C9 (P11712 whole entry): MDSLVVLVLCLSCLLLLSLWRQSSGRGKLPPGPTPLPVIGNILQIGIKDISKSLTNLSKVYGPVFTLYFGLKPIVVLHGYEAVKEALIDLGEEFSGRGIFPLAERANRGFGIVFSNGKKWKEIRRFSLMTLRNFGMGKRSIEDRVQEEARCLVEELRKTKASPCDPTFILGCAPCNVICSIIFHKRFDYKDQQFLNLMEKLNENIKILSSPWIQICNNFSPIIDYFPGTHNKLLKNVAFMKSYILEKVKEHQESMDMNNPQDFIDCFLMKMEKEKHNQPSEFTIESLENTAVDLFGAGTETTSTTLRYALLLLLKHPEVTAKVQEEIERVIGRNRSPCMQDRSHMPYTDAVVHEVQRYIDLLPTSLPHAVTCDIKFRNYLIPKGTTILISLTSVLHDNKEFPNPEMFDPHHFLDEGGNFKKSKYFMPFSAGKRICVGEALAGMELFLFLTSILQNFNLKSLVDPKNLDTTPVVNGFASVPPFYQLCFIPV
Sequence of Cytochrome P450 3A4 (P08684 whole entry): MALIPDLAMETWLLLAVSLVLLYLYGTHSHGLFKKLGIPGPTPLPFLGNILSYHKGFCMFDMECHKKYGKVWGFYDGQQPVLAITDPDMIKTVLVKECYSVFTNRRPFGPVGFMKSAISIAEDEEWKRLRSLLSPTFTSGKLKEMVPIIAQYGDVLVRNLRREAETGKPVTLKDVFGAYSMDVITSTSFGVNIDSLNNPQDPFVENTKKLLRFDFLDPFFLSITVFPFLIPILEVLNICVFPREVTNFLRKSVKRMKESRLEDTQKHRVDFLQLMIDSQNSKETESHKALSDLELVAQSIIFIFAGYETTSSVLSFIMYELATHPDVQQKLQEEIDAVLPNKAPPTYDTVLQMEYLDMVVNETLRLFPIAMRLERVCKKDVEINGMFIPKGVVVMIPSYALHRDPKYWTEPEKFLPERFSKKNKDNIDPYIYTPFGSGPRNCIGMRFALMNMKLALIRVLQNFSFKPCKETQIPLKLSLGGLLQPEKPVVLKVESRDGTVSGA
Sequence of Voltage-gated inwardly rectifying potassium channel KCNH2 (Q12809 whole entry): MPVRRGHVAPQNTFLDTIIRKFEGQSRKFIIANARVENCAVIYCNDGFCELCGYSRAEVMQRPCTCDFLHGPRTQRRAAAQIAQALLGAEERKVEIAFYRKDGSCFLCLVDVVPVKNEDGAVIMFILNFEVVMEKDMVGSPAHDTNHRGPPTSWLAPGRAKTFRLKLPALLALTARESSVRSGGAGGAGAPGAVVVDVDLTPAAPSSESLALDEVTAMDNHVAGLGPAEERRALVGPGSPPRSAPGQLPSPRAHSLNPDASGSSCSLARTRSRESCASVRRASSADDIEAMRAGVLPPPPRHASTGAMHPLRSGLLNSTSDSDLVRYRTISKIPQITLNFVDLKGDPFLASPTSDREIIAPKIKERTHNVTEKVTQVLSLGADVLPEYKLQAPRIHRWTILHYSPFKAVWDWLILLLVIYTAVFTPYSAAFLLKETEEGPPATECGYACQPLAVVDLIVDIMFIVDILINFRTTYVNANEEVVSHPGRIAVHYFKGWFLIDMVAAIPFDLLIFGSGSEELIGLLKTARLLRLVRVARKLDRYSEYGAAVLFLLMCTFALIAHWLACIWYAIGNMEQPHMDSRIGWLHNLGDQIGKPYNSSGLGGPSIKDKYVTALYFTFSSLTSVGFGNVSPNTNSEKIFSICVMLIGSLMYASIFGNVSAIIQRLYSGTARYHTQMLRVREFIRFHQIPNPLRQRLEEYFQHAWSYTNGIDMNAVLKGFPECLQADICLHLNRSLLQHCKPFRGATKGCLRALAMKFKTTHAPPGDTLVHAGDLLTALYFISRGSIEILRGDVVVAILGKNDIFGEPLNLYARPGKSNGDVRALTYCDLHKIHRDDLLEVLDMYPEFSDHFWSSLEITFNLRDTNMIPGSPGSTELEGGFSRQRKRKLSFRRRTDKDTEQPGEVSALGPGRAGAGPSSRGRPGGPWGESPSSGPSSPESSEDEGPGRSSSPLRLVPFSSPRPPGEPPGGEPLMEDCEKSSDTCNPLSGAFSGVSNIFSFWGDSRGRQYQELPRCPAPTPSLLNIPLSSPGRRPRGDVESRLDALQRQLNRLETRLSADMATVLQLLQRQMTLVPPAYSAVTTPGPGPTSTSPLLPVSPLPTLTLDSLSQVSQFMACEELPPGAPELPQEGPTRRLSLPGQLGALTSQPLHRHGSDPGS

COc1nc(Nc2cccc3c2nc(-c2ccc(F)cc2)n3C)ccc1-n1cnc(C)c1
Activity (Rattus norvegicus [1]): 506% | Activity (Rattus norvegicus [2]): 735% | concentration at 4 h [3]: 4100 nM | bioavailability [4]: 100% | concentration at 24 h [5]: 310 nM | concentration at 8 h [6]: 1900 nM | concentration at 24 h [7]: 4 nM | concentration at 8 h [8]: 2700 nM | Activity (Mus musculus [9]): 35% | Activity (Mus musculus [10]): 141% | solubility thermodynamic [11]: 3 µg/mL (≈ 7 µM) | solubility thermodynamic [12]: < 1 µg/mL | Activity [13]: Non-toxic | IC50 (Cytochrome P450 1A2): > 30 µM | IC50 (Cytochrome P450 2C9): 21.9 µM | IC50 (Cytochrome P450 3A4): 2.9 µM | metabolised at 0.25 h, 1 µM [14]: 16% | metabolised at 0.25 h, 1 µM [15]: 0% | IC50 [16]: 8.5 µM | inhibition [17]: inactive | concentration at 4 h [18]: 2200 nM | concentration at 2 h [19]: 2500 nM | concentration at 25 h [20]: 20 nM | concentration at 4 h [21]: 4400 nM | Activity (Rattus norvegicus [22]): 56% | Activity (Canis familiaris): 134%
